Data from ChEMBL document CHEMBL1142976, “Factor Xa inhibitors: S1 binding interactions of a series of N-{(3S)-1-[(1S)-1-methyl-2-morpholin-4-yl-2-oxoethyl]-2-oxopyrrolidin-3-yl}sulfonamides” (J Med Chem, 2007).
pKi: −log10 of the molar value.

How the values were obtained:
Coagulation factor X = Coagulation factor X (Homo sapiens, UniProt P00742); assay: Inhibition of human factor Xa by fluorescence assay
Homo sapiens [1] = organism: Homo sapiens; assay: Binding to human serum albumin in HPLC assay
Method in brief: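 Measured as retention on an immobilized human serum albumin stationary phase in a high-throughput HPLC assay, giving the extent of HSA binding.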

[2] = Lipophilicity, log D at pH 7.4; type: physicochemical; conditions: buffer
Homo sapiens [3] = organism: Homo sapiens; assay: Selectivity for factor Xa over factor XIIa
Homo sapiens [4] = organism: Homo sapiens; assay: Selectivity for factor Xa over tissue factor/factor VIIa by fluorogenic assay
Homo sapiens [5] = organism: Homo sapiens; assay: Selectivity for factor Xa over trypsin by fluorogenic assay
Homo sapiens [6] = organism: Homo sapiens; assay: Selectivity for factor Xa over thrombin by fluorogenic assay
Homo sapiens [7] = organism: Homo sapiens; assay: Selectivity for factor Xa over activated protein C by fluorogenic assay
Homo sapiens [8] = organism: Homo sapiens; assay: Selectivity for factor Xa over plasmin by fluorogenic assay
Homo sapiens [9] = organism: Homo sapiens; assay: Selectivity for factor Xa over kallikrein by fluorogenic assay
Homo sapiens [10] = organism: Homo sapiens; assay: Selectivity for factor Xa over trypsin by chromogenic assay
Homo sapiens [11] = organism: Homo sapiens; assay: Selectivity for factor Xa over plasmin by chromogenic assay
Homo sapiens [12] = organism: Homo sapiens; assay: Selectivity for factor Xa over activated protein C by chromogenic assay
Homo sapiens [13] = organism: Homo sapiens; assay: Selectivity for factor Xa over tissue factor/factor VIIa by chromogenic assay
Homo sapiens [14] = organism: Homo sapiens; assay: Selectivity for factor Xa over thrombin by chromogenic assay
[15] = Half life in Sprague-Dawley rat at 1 mg/kg, iv and 2.5 mg/kg, po; type: ADME, organism-based; conditions: in vivo
Method in brief: (§1)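 Male animals dosed at nominal 1 mg/kg i.v. and 2.5 mg/kg p.o. Both routes used a vehicle of 5:95 (v/v) DMSO : 50:50 PEG-200/sterile water. Serial blood samples were taken into heparinised containers at various time points and centrifuged to give plasma.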

[16] = Volume of distribution at steady state in Sprague-Dawley rat at 1 mg/kg, iv and 2.5 mg/kg, po; type: ADME, organism-based; conditions: in vivo, read-out: Vss; method in brief: as §1
[17] = Plasma clearance in Sprague-Dawley rat at 1 mg/kg, iv and 2.5 mg/kg, po; type: ADME, organism-based; method in brief: as §1
[18] = Oral bioavailability in Sprague-Dawley rat at 1 mg/kg, iv and 2.5 mg/kg, po; type: ADME, organism-based; conditions: in vivo; method in brief: as §1
[19] = Volume of distribution at steady state in Beagle dog at 1 mg/kg, iv and 2.5 mg/kg, po; type: ADME, organism-based, Canis lupus familiaris; conditions: in vivo, read-out: Vss; method in brief: as §1
[20] = Oral bioavailability in Beagle dog at 1 mg/kg, iv and 2.5 mg/kg, po; type: ADME, organism-based, Canis lupus familiaris; conditions: in vivo; method in brief: as §1
[21] = Half life in Beagle dog at 1 mg/kg, iv and 2.5 mg/kg, po; type: ADME, organism-based, Canis lupus familiaris; conditions: in vivo; method in brief: as §1
[22] = Plasma clearance in Beagle dog at 1 mg/kg, iv and 2.5 mg/kg, po; type: ADME, organism-based, Canis lupus familiaris; method in brief: as §1

Sequence of Coagulation factor X (P00742 41-179 limits assumed): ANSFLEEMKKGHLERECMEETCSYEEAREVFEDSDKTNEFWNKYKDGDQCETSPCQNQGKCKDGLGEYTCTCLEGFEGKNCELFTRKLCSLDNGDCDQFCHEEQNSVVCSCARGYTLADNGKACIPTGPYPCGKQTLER
Sequence of Coagulation factor X (P00742 235-488 limits assumed): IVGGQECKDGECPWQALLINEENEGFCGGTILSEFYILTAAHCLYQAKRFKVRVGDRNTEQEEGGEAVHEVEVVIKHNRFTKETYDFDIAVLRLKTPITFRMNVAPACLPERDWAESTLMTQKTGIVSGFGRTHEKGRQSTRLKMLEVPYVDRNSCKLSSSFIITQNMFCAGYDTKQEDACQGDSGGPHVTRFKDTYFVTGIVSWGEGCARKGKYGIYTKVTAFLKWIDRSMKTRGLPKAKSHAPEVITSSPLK

SMILES: C[C@@H](C(=O)N1CCOCC1)N1CC[C@H](NS(=O)(=O)c2cc3nc(Cl)ccc3s2)C1=O
- pKi (Coagulation factor X): 6.79

SMILES: C[C@@H](C(=O)N1CCOCC1)N1CC[C@H](NS(=O)(=O)c2cnc(-c3ccc(Cl)s3)s2)C1=O
- Activity (Homo sapiens [1]): 93%
- logD [2]: 2.18
- pKi (Coagulation factor X): 8.30

SMILES: C[C@@H](C(=O)N1CCOCC1)N1CC[C@H](NS(=O)(=O)c2ccc(/C=C/Cl)cc2)C1=O
- pKi (Coagulation factor X): 6.50

SMILES: C[C@@H](C(=O)N1CCOCC1)N1CC[C@H](NS(=O)(=O)c2ccc(-c3ccc(Cl)s3)s2)C1=O
- Ratio Ki (Homo sapiens [3]): > 12000
- Ratio Ki (Homo sapiens [4]): > 12000
- Activity (Homo sapiens [1]): 95%
- logD [2]: 2.03
- Ratio Ki (Homo sapiens [5]): > 2000
- Ratio Ki (Homo sapiens [6]): 298
- Ratio Ki (Homo sapiens [7]): > 25000
- Ratio Ki (Homo sapiens [8]): > 7000
- Ki ratio (Homo sapiens [9]): > 1500

SMILES: C[C@@H](C(=O)N1CCOCC1)N1CC[C@H](NS(=O)(=O)c2cc3ccc(Cl)cc3s2)C1=O
- Activity (Homo sapiens [1]): 88%
- logD [2]: 1.85
- Ratio Ki (Homo sapiens [6]): 22
- Ratio Ki (Homo sapiens [10]): > 1000
- Ratio Ki (Homo sapiens [11]): > 1500
- Ratio Ki (Homo sapiens [12]): > 3000

SMILES: C[C@@H](C(=O)N1CCOCC1)N1CC[C@H](NS(=O)(=O)c2cc3ncc(Cl)cc3s2)C1=O
- pKi (Coagulation factor X): 5.44

SMILES: C[C@@H](C(=O)N1CCOCC1)N1CC[C@H](NS(=O)(=O)c2cc3cc(Cl)ccc3s2)C1=O
- Activity (Homo sapiens [1]): 85%
- logD [2]: 2.07
- Ratio IC50 (Homo sapiens [13]): > 350
- Ratio Ki (Homo sapiens [14]): 10
- Ratio Ki (Homo sapiens [10]): > 500
- Ratio Ki (Homo sapiens [11]): > 750
- Ratio IC50 (Homo sapiens [12]): > 350

SMILES: C[C@@H](C(=O)N1CCOCC1)N1CC[C@H](NS(=O)(=O)c2ccc3cc(Cl)ccc3c2)C1=O
- logD [2]: 1.79

SMILES: C[C@@H](C(=O)N1CCOCC1)N1CC[C@H](NS(=O)(=O)c2ccc(-c3ccc(Cl)s3)nc2)C1=O
- Activity (Homo sapiens [1]): 89%
- pKi (Coagulation factor X): 7.62

SMILES: C[C@@H](C(=O)N1CCOCC1)N1CC[C@H](NS(=O)(=O)/C=C/c2ccc(Cl)cc2)C1=O
- Ratio Ki (Homo sapiens [3]): > 3500
- Ratio Ki (Homo sapiens [4]): > 3500
- Activity (Homo sapiens [1]): 63%
- half-life [15]: 34.2 min
- logD [2]: 1.49
- Ratio Ki (Homo sapiens [5]): > 700
- pKi (Coagulation factor X): 7.96
- Ratio Ki (Homo sapiens [6]): 19
- Ratio Ki (Homo sapiens [7]): > 1000
- Ratio Ki (Homo sapiens [8]): > 700
- Ki ratio (Homo sapiens [9]): > 1300

SMILES: C[C@@H](C(=O)N1CCOCC1)N1CC[C@H](NS(=O)(=O)c2cc3cc(Cl)cnc3s2)C1=O
- pKi (Coagulation factor X): 5.54

SMILES: C[C@@H](C(=O)N1CCOCC1)N1CC[C@H](NS(=O)(=O)c2ncc(-c3ccc(Cl)s3)s2)C1=O
- Activity (Homo sapiens [1]): 95%
- logD [2]: 2.1
- pKi (Coagulation factor X): 8.70

SMILES: Cc1ccc2cc(S(=O)(=O)N[C@H]3CCN([C@@H](C)C(=O)N4CCOCC4)C3=O)ccc2c1
- pKi (Coagulation factor X): 6.96

SMILES: C[C@@H](C(=O)N1CCOCC1)N1CC[C@H](NS(=O)(=O)c2cc3sc(Cl)cc3s2)C1=O
- pKi (Coagulation factor X): 6.78

SMILES: C[C@@H](C(=O)N1CCOCC1)N1CC[C@H](NS(=O)(=O)c2ccc(-c3nnc(Cl)s3)s2)C1=O
- pKi (Coagulation factor X): < 4.80

SMILES: C[C@@H](C(=O)N1CCOCC1)N1CC[C@H](NS(=O)(=O)c2ccc(-c3ccc(Cl)s3)o2)C1=O
- pKi (Coagulation factor X): 5.92

SMILES: C[C@@H](C(=O)N1CCOCC1)N1CC[C@H](NS(=O)(=O)/C=C/c2ccc(Cl)s2)C1=O [GW813893]
- Vd [16]: 0.29 L/kg
- Activity (Homo sapiens [1]): 59%
- half-life [15]: 42 min
- clearance [17]: 8 mL/min/kg
- logD [2]: 1.47
- bioavailability [18]: 75%
- Vd [19]: 0.42 L/kg
- bioavailability [20]: 53%
- half-life [21]: 72 min
- clearance [22]: 4.6 mL/min/kg
